Experimental data from different studies.
Lines come from different studies, so protocols differ.
Target: Proto-oncogene tyrosine-protein kinase ROS (ROS1, Homo sapiens, UniProt P08922)

O=C(c1ccc(Nc2ncc(Cl)c(-c3ccc(Cl)s3)n2)cc1)N1CCC(N2CCCC2)CC1 — remaining binding (binding; competition with immobilised ligand; 1 µM): 37%
C=CC(=O)N1CCC(C(=O)NCC(=O)N2CCN(c3nc(-c4cnc(N)nc4C(F)F)nc(N4CCOCC4)n3)CC2)CC1 — remaining binding (binding; competition with immobilised ligand; 1 µM): 87%
CN(C)CC#Cc1ccc(OCCCc2sc(N3CCc4cccc(C(=O)Nc5nc6ccccc6s5)c4C3)nc2C(=O)O)c(F)c1 — remaining binding (cell-free assay; competition with immobilised ligand; 1 µM): 93%
Cc1cnn2ncc(-c3ccnc(N(C)C)n3)c2c1 — remaining binding (binding; 1 µM): 100%
O=C(Nc1cccnn1)N1CCC(=Cc2cccc(Oc3ccc(C(F)(F)F)cn3)c2)CC1 — remaining binding (cell-free assay; competition with immobilised ligand; 1 µM): 80%
CN(C)c1nccc(-c2cnc3ncccn23)n1 — remaining binding (binding; 1 µM): 71%
CO[C@H]1CC[C@H](CNc2ccc(S(=O)(=O)NC(=O)c3ccc(N4CCN(CC5=C(c6ccc(Cl)cc6)CC(C)(C)CC5)CC4)cc3Oc3cnc4[nH]ccc4c3)cc2[N+](=O)[O-])CC1 — remaining binding (cell-free assay; competition with immobilised ligand; 1 µM): 72%
COc1ncc2cc3ccccc3nc2c1C#N — remaining binding (cell-free assay; competition with immobilised ligand; 5 µM): 91%
CO[C@@H](C)c1c(Nc2ccc([C@H](N(C)C(=O)C3CCS(=O)(=O)CC3)C(F)(F)F)cc2)cnc2cc(Cl)nn12 — remaining binding (cell-free assay; competition with immobilised ligand; 1 µM): 77%
N[C@@H]1CCN(c2nccc(-c3cnn4ncccc34)n2)C1 — remaining binding (binding; 1 µM): 72%
CCN1CCN(Cc2ccc(C(=O)Nc3ccc(C)c(Oc4ccc5c(c4)CC(=O)N5)c3)cc2C(F)(F)F)CC1 — remaining binding (binding; competition with immobilised ligand; 1 µM): 100%
C[C@@H]1CCN(c2nccc(-c3cnn4ncccc34)n2)C1 — remaining binding (binding; 1 µM): 99%
O=C(NCCCC1CCCCC1)c1ccc(CNC(=O)c2cnn(-c3ccccc3)c2C(F)(F)F)cc1 — remaining binding (cell-free assay; competition with immobilised ligand; 0.1 µM): 100%
COc1cnc(Nc2cccc(S(N)(=O)=O)c2)nc1N1CCN(c2ccccc2)CC1 — remaining binding (binding; competition with immobilised ligand; 1 µM): 99%
c1cnn2ncc(-c3ccnc(N4CCC45COC5)n3)c2c1 — remaining binding (binding; 1 µM): 100%
Nc1ncc2c(n1)-c1c([nH]c3ccc(C#CC4CC4)cc13)CCCC2 — remaining binding (binding; competition with immobilised ligand; 1 µM): 99%
O=C(Nc1c[nH]nc1C(=O)NC1CCNCC1)c1cc(F)cc(F)c1 — remaining binding (binding; competition with immobilised ligand; 1 µM): 100%
COc1ccnn2ncc(-c3ccnc(N(C)C)n3)c12 — remaining binding (binding; 1 µM): 100%
O=C(c1ccc(Nc2nccc(-c3cc4ccccc4s3)n2)cc1)N1CCC(N2CCCC2)CC1 — remaining binding (binding; competition with immobilised ligand; 1 µM): 65%
CC(=O)C1=C(C)N(c2cccc(C(F)(F)F)c2)C(=O)N[C@@H]1c1ccc(C#N)nc1 — remaining binding (cell-free assay; competition with immobilised ligand; 1 µM): 100%
COc1cnc(Nc2cccc(S(N)(=O)=O)c2)nc1N1CCN(c2ccccc2)C(=O)C1 — remaining binding (binding; competition with immobilised ligand; 1 µM): 100%
O=C(NCCCN1CCOCC1)c1ccc(Nc2nccc(-c3cc4ccccc4s3)n2)cc1 — remaining binding (binding; competition with immobilised ligand; 1 µM): 53%
